Assays:
[1] = target: T1, GCL (pure human recombinant GCLC and GCLM) (Homo sapiens, UniProt P48506+P48507); test: GCL functional assay; assay type: biochemical
T1 sequence (P48507 1-274): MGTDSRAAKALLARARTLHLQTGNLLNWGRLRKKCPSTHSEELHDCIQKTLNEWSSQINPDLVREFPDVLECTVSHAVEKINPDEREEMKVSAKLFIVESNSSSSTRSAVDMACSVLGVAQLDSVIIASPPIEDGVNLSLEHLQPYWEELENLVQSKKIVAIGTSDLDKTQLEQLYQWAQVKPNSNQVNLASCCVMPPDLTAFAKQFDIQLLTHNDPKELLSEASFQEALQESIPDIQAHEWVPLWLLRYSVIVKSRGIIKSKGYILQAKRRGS
T1 sequence (P48506 1-637): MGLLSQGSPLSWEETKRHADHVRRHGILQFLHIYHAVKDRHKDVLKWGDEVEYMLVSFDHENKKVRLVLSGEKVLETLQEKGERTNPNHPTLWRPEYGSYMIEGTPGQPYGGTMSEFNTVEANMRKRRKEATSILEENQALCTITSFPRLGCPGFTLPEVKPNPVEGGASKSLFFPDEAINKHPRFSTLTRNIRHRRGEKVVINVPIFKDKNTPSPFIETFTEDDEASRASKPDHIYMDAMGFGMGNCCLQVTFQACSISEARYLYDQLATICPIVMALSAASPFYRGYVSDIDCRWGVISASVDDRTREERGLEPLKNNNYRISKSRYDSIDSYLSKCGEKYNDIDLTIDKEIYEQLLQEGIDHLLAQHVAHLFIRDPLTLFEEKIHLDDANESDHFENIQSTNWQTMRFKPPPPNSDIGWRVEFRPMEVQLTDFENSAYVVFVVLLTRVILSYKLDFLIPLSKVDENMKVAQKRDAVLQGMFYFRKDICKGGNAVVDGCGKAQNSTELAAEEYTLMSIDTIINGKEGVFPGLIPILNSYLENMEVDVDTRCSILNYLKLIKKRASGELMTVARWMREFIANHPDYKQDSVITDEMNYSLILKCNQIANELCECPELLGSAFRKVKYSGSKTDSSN

pure human GCLM protein = target: T2, pure human GCLM protein (Homo sapiens, UniProt P48507); test: Gel-based ABPP; assay type: binding
T2 sequence (P48507 1-274): T1 sequence (P48507 1-274)
In short: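 Pure recombinant human GCLM (0.1 μg in 50 μL PBS) treated for 30 min at 37 °C with alkyne probe (10–100 μM final) or DMSO. In the competition format, protein is first preincubated with test compound for 30 min at 37 °C, then labelled with probe (50 μM final) for 2 h at 37 °C. Rhodamine-azide (1 μM final) appended by CuAAC, then reducing SDS-PAGE and in-gel fluorescence; silver stain confirms loading.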

[2] = test system: A2780 ARID1A-negative ovarian cancer cells; test: Cell viability by Hoechst staining, A2780; assay type: cell-based, human; conditions: Hoechst staining at 24 hr
In short: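 A2780 cells seeded at 6,000/well in 96-well plates and left to adhere overnight, then dosed with test compound or DMSO vehicle for 24 hr. Fixed and stained with 10% formalin plus Hoechst 33342 for 15 min in the dark at room temperature, then washed three times with PBS before fluorescence reading. Expressed as percentage of DMSO control, mean ± sem, n=6 biologically independent replicates.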

[3] = test system: RMG-1 ARID1A-positive ovarian cancer cells; test: Cell viability by Hoechst staining, RMG-1; assay type: cell-based, human; conditions: Hoechst staining at 24 hr
[4] = test system: GSH levels in A2780 cells; test: LC-MS/MS quantification of GSH levels, A2780; assay type: cell-based, human; conditions: SRM LC-MS/MS 4hr post treatment
[5] = test system: GSH levels in RMG-1 cells; test: LC-MS/MS quantification of GSH levels, RMG-1; assay type: cell-based, human; conditions: SRM LC-MS/MS 4hr post treatment
[6] = target: T3, GCLM C114 (pure human GCLM and GCLC) (Homo sapiens, UniProt P48507); test: LC-MS/MS analysis of EN25 adduct on GCL complex; assay type: binding; conditions: EN25 50 μM, 30 min at 37°C; tryptic digest LC-MS/MS
T3 sequence (P48507 1-274): T1 sequence (P48507 1-274)
T3 sequence (P48506 1-637 partner): T1 sequence (P48506 1-637)

[7] = test system: cysteines within proteins in A2780 cells; test: isoTOP-ABPP cysteine chemoproteomic profiling; assay type: cell-based, human; conditions: A2780 cells treated 90 min; IA-alkyne 100 μM
siGCLM A2780 cells = test: Cell viability after GCLM knockdown; assay type: cell-based, human; conditions: siGCLM vs siControl A2780, 24 hr treatment, Hoechst staining
A2780 cells = test: Ferrostatin rescue experiment; assay type: cell-based, human; conditions: Ferrostatin-1 2 μM with EN25 50μM, A2780, 48 hr, Hoechst staining

| Structure (SMILES) | IC50 [1] [µM] | covalent labeling of GCLM (pure human GCLM protein; in-gel fluorescence after CuAAC with rhodamine-azide) | cell viability impairment [2] | cell viability impairment [3] | GSH levels [4] | GSH levels [5] | site of covalent modification on GCL complex [6] | competition of EN25-alkyne labeling of GCLM (pure human GCLM protein; pre-incubation 30 min at 37°C, then EN25-alkyne 50 μM for 2 h) | proteome-wide selectivity: potential off-targets [7] | cell viability impairment upon GCLM knockdown (siGCLM A2780 cells) | rescue of EN25-mediated cell viability impairment (A2780 cells) |
| --- | --- | --- | --- | --- | --- | --- | --- | --- | --- | --- | --- |
| C#CCOc1ccc(-c2ccc(CNC(=O)c3ccc(CNC(=O)C=C)cc3)cc2)cc1 [EN25-alkyne] | 3.6 | showed covalent labeling of GCLM |  |  |  |  |  |  |  |  |  |
| C=CC(=O)NCc1ccc(C(=O)Nc2ccc(Sc3ccc(C)c(C)c3)cc2)cc1 [EN25] | 16 |  | more sensitive A2780 cancer cell line | RMG-1 cancer cells showed resistance to EN25-mediated cell viability impairments | significantly lowered GSH levels in A2780 cancer cells | no changes observed in RMG-1 cells | selective and covalent EN25 modification of C114 on GCLM | dose-responsive competition of this labeling by EN25 | nine potential off-targets of EN25 out of >5000 cysteines | GCLM knockdown with siRNA conferred hypersensitivity to EN25-mediated cell viability impairments |  |
| CCOC(=O)c1ccc(NC2CCCCC2)c(N)c1 [ferrostatin, Ferrostatin-1] |  |  |  |  |  |  |  |  |  |  | attenuated the cell viability impairments conferred by EN25 treatment |
